A selection: hits, their analogues and other compounds. The true share with any hit is near 3.5%.
MrgX1 PAM: human MrgX1 positive allosteric modulation, primary screen | MrgX1-HEK293, Fluo-4 calcium flux, FDSS; stronger effect = higher value | B-score at 10 µM | 310,000 compounds, 0.63% hits | AID 588675;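 active means plate-corrected calcium response at least 3 library SD above typical, normal starting fluorescence, not activating the receptor alone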;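 further: compound read alongside a low EC10 to EC30 dose of BAM8-22 agonist; peak minus trough fluorescence over baseline measured at the second addition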
Target sequence (Q96LB2 whole entry, looked up): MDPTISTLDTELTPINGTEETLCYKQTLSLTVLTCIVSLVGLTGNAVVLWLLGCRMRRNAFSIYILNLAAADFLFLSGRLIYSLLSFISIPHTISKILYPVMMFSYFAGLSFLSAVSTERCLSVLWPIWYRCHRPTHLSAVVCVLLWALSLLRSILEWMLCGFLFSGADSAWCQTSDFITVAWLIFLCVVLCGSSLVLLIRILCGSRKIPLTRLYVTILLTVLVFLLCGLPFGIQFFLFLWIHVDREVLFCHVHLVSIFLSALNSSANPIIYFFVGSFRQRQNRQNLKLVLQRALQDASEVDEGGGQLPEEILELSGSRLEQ
MrgX1 ag: activates human MrgX1 receptor signaling | MrgX1-HEK293 cells, Fluo-4 calcium fluorescence, agonist mode; stronger effect = higher value | B-score at 10 µM | 310,000 compounds, 0.44% hits;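 active means calcium response B-score plate-corrected fluorescence ratio at least 3 library SD, with starting fluorescence B-score inside 5 SD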
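times = overnight plating, then 30 min 37 °C plus 30 min room-temperature dye loading | assay system = stable human MrgX1 HEK293 cell line | input = fifteen thousand cells per well | signal = kinetic calcium dye fluorescence, Fluo-4 NW | dosing = compound delivered in addition one of three | read-out = B-scored fluorescence response ratio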
RGS4 inh: inhibitors of human RGS4. B-score at 10 µM. 310,000 compounds, 0.45% hits. HEK293 M3R/RGS4 inducible, Fluo-4 calcium flux; stronger effect = higher value; triggered by carbachol at its EC20. AID 463165;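 active means B-score, a plate-corrected calcium signal, over three deviations above library mean, with baseline fluorescence within five deviations of library mean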;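 further: RGS4 expression induced by doxycycline in cells with stable M3 receptor; B-score is computed from the integrated fluorescence ratio over baseline after carbachol; higher B-score means a larger calcium signal and so more RGS4 inhibition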
Target sequence (P49798 whole entry, looked up): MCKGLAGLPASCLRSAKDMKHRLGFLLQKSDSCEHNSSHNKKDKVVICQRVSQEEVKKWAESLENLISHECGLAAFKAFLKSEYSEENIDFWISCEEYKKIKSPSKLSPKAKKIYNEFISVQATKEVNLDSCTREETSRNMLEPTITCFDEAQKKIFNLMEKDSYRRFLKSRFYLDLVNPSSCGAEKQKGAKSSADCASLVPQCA
RGS4 act: RGS4 potentiation or activation; 310,000 compounds, 0.92% hits; HEK293 M3R/inducible RGS4, carbachol calcium flux Fluo4; stronger effect = lower value; B-score at 10 µM;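 active means B-score of the integrated calcium signal more than 4 SD below the library mean, with starting fluorescence not abnormally high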;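 further: negative B-score means reduced calcium response which marks RGS4 activation or potentiation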
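test system = HEK293 cells with stable M3R and inducible RGS4 | schedule = recording 10 s baseline at 1 Hz, 100 s post-agonist | technique = Fluo4-AM (2 µM) calcium-flux fluorescence, kinetic read | measure = Agonist-evoked peak-minus-minimum fluorescence over baseline, integrated ratio, B score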
MrgX1 antag: human MrgX1 receptor antagonism, primary screen; Q96LB2; MRGX1-HEK293 calcium flux, Fluo-4, BAM8-22 antagonism; stronger effect = lower value; B-score at 10 µM; 310,000 compounds, 1.3% hits; AID 588676;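 active means calcium-response B-score plate-corrected more than 3 library SD below zero, starting fluorescence within 5 deviations, no agonist response on first addition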;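 further: peak minus trough fluorescence over baseline after final BAM8-22 challenge near maximal dose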
Of the large screens only hits and unclear results are named; the others gave an inactive call.

COc1ccc(CNc2ccc(C)cc2)cc1Br	none
O=C(Nc1ccc(S(=O)(=O)N2CCCC2)cc1)c1ccc(CN2CCOCC2)cc1	none
O=C(O)c1ccc2c(c1)OCCCO2	none
CN(CCOc1ccccc1)CC(=O)Nc1ccc(Cl)cc1[N+](=O)[O-]	MrgX1 PAM 13
CN1CCc2c(sc(NC(=O)c3ccc4ccccc4c3)c2C(N)=O)C1	MrgX1 ag 37.5
COC(=O)c1cc2c(=O)c3ccccc3oc2nc1/C=C/N(C)C	MrgX1 ag 68
O=Cc1cc2ccccc2nc1SCCCF	MrgX1 antag -5.83
N=C1/C(=C/c2ccc(OC(=O)c3ccco3)cc2)C(=O)N=C2SC=CN12	MrgX1 PAM 12.5
Cc1ccc(S(=O)(=O)N2[C@@H](c3ccccc3)C(C(=O)O)=CC[C@H]2c2cccc(Cl)c2)cc1	MrgX1 PAM 7.4 (no result: RGS4 inh, RGS4 act)
CCCc1nc2ccccc2c(=O)n1NC(=O)c1c(O)c2ccccc2n(C)c1=O	MrgX1 PAM 10
COc1ccc(/C=C/C(=O)c2cc(Cl)ccc2O)c(OC)c1	none
CCC(c1nnnn1Cc1cccs1)N1CCN(c2nc3ccccc3s2)CC1 (stereo not drawn)	none
Cn1c(N)c(-c2ccccc2)c2ccc([N+](=O)[O-])cc2c1=O	MrgX1 ag 30
NCC(O)(c1ccc(Cl)cc1)c1ccc(Cl)cc1	MrgX1 ag 37
O=C(NNC(=O)c1ccc(SCC2CCCO2)c([N+](=O)[O-])c1)c1ccc(Cl)c([N+](=O)[O-])c1 (stereo not drawn)	none
COc1ccc(-c2cc(C(=O)Nc3ccccc3O)c3ccccc3n2)cc1OC	RGS4 act -7.3
COc1ccc(-c2ccc(CCC(=O)O)n2CC(=O)Nc2ccccc2C)cc1	none
CC1(C)CC(=O)C2=C(C1)OC(N)=C(C#N)C2C#Cc1ccccc1 (stereo not drawn)	MrgX1 ag 53
COc1ccc(-c2noc(CCC(=O)N3CCN(Cc4ccccc4)CC3)n2)cc1	MrgX1 antag -5.3
CNC(=S)NCc1ccc2[nH]c(C)cc2c1	none
CCOC(=O)N1CCN(c2c(N3CCOCC3)c(=O)c2=O)CC1	none
Cc1cccc(C(=O)Oc2ccc3ccc(O)cc3c2)c1	none
COc1cc(/C=C2/SC(=Nc3ccc(O)cc3)NC2=O)ccc1O	MrgX1 antag -5
CCOc1ccccc1N1CCN(C(=O)c2cn(CC3CCCCC3)nn2)CC1	none
CN(C)c1ccc(C(C(=O)NC2CCCC2)N(Cc2cccnc2)C(=O)c2snc(C(N)=O)c2N)cc1 (stereo not drawn)	MrgX1 antag -6.4
O=C1N/C(=N\S(=O)(=O)Cc2ccccc2)S/C1=C/c1cc([N+](=O)[O-])ccc1O	none
O=S(=O)(Nc1ccc2cn[nH]c2c1)c1ccc(Cl)s1	none
CCN(CC)c1nc(SCCOC(=O)Nc2ccccc2)nc(N(CC)CC)n1	RGS4 act -8.8
CCCCNc1c(-c2ccc(-c3ccc(C(C)=O)cc3)c(OC)c2)nc2cnccn12	RGS4 act -11
O=C(Nc1ccc(Cl)c(Cl)c1)Nc1ccc(Br)cc1F	MrgX1 antag -5.2
CCCCCOc1ccc(NC(=O)C(=O)NCC2CCCN2CC)cc1 (stereo not drawn)	MrgX1 antag -6.99
CCc1nc(SCC(=O)N2CCCCC2)c2c(=O)n(C)c(=O)n(C)c2n1	none
CCc1ccc2nc(N(CCCN(C)C)C(=O)c3ccc(S(=O)(=O)N4CCCc5ccccc54)cc3)sc2c1	RGS4 act -7.3
Cc1ccccc1Cn1cc(S(=O)(=O)c2ccc(C(C)C)cc2)c(=O)c2cc3c(cc21)OCO3	none
O=C(c1ccccc1O)N1N=C(C(F)(F)F)CC1(O)c1ccc([N+](=O)[O-])cc1 (stereo not drawn)	none
O=C1COc2ccc(C(=O)/C=C/c3ccccc3)cc2N1	MrgX1 ag 33
O=C(c1ccccc1)N1CCN(c2ncccn2)CC1	none
COc1ccc(/C=N/NC(=O)C(=O)N2CCN(c3ccccc3OC)CC2)cc1	MrgX1 antag -4.78
CC(C)CN(CC(C)C)S(=O)(=O)N1CCC(C(=O)NCCc2ccc(Cl)cc2)CC1	MrgX1 antag -7.6
CCOC(=O)C1=C(N)n2c(s/c(=C/c3ccco3)c2=O)=C(C(=O)OC)C1c1ccco1 (stereo not drawn)	MrgX1 antag -5.7
O=C1Cc2ccccc2Sc2cc(OCCCN3CCCCC3)ccc21	none
COc1ccc(NC(=O)c2ccc(-n3cncn3)c([N+](=O)[O-])c2)cc1OC	none
Cc1ccc(-c2nc(CS(=O)CC(=O)NCc3ccc4c(c3)OCO4)c(C)o2)cc1 (stereo not drawn)	none
CC(C)c1ccc2c(c1)CCC1C(C)(CN)CCCC21C (stereo not drawn)	MrgX1 ag 46
CN(C)c1oc(/C=C/c2cccs2)nc1S(=O)(=O)c1ccccc1	none
CCN1/C(=C\c2ccc3cc(C)ccc3[n+]2CC)Sc2cc(C)c(C)cc21	none (no result: MrgX1 PAM, MrgX1 ag, MrgX1 antag)
O=C1c2ccccc2CC1(Cc1ccccc1)Cc1ccccc1	RGS4 act -7.1
CN(C)c1ccc(-c2n(C)c3ccccc3[n+]2C)cc1	MrgX1 antag -8.75
Cc1ccc2nc(-c3ccccc3)cc(C(=O)N3CCN(c4ccccc4O)CC3)c2c1	RGS4 act -8.6
O=C(CCc1ccc(Oc2cc([N+](=O)[O-])cc([N+](=O)[O-])c2)cc1)N1CCCCCC1	RGS4 act -9.99
Cc1cc(C)c(S(=O)(=O)N2CCCCC2CCNC(=O)C(=O)NCc2ccccn2)c(C)c1 (stereo not drawn)	none
CCCCNC(=S)Nc1ccc(F)cc1	none
COc1cc(/C=C2\SC(=S)N(NC(=O)c3cccnc3)C2=O)ccc1O	MrgX1 antag -6.7
Cc1ccc(-c2c[n+](CC(=O)OCc3ccccc3)c3n2CCC3)cc1	none
Fc1ccc(C2CCNCC2COc2ccc3c(c2)OCO3)cc1 (stereo not drawn)	RGS4 act -8.8
CC(C)CCN1CCC(n2nccc2NC(=O)c2ccc3c(c2)OCO3)CC1	none
Cc1cc(NC(=O)CCC(=O)N(CCC(C)C)C(C(=O)NCC2CCCO2)c2ccccc2C)no1 (stereo not drawn)	none
CCOc1ccc(OCCOC(=O)CNC(=O)c2ccc(Cl)cc2Cl)cc1	MrgX1 antag -7
COc1ccc(Cl)cc1NC(=O)CN(C)C(=O)c1cc(-c2ccncc2)nc2ccccc12	none
COCc1c(Br)c(C)nc(OCC(=O)N/N=C/c2cc(C)n(-c3ccc([N+](=O)[O-])cc3)c2C)c1C#N	RGS4 act -7.87
COc1cccc(NC(=O)CN(C)C(=O)CCNC(=O)c2ccc(Br)cc2)c1	MrgX1 antag -8.9
CCOc1ccc(OCCCC(=O)NCCc2ccc(OC)cc2)cc1	none
S=C1NCN(C2CCCCC2)CN1Cc1ccccc1	none
Cc1nc2c3cc(Cl)ccc3n(CCN3CCCCC3)c2s1	MrgX1 PAM 11.4
CC(=O)c1cn(-c2ccc(Cl)cc2)c(=O)n(Cc2ccc(F)cc2)c1=O	MrgX1 antag -7.9

Screening data deposited in PubChem BioAssay by Johns Hopkins Ion Channel Center.
